The source made the active and inactive calls.
What was measured:
Type in all cases: functional, organism-based
Bacillus subtilis = assay: Antibacterial activity against Bacillus subtilis at 1 mM by almar blue dye reduction assay
Method in brief: (§1)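 Single-point primary screen at 1 mM using Alamar Blue dye reduction as the growth read-out.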

Bacillus anthracis = assay: Antibacterial activity against Bacillus anthracis at 1mM by almar blue dye reduction assay
Pseudomonas aeruginosa = assay: Antibacterial activity against Pseudomonas aeruginosa at 1 mM by almar blue dye reduction assay; method in brief: as §1
Candida albicans = assay: Antifungal activity against Candida albicans at 1 mM by almar blue dye reduction assay; method in brief: as §1
Cryptococcus neoformans = assay: Antifungal activity against Cryptococcus neoformans at 1 mM by almar blue dye reduction assay; method in brief: as §1
Saccharomyces cerevisiae = assay: Antifungal activity against Saccharomyces cerevisiae at 1 mM by almar blue dye reduction assay; method in brief: as §1
Escherichia coli = assay: Antibacterial activity against Escherichia coli at 1 mM by almar blue dye reduction assay; method in brief: as §1
Staphylococcus aureus = assay: Antibacterial activity against Staphylococcus aureus at 1 mM by almar blue dye reduction assay; method in brief: as §1
Bacillus cereus = assay: Antibacterial activity against Bacillus cereus at 1 mM by almar blue dye reduction assay; method in brief: as §1

Measured: Activity

C[C@H](C[C@@H]1CC[C@H]([C@@H](C)C(=O)N2CCN(CC3CCCO3)CC2)O1)n1cc(C#CCN(C)CCc2ccccc2)nn1 (some centres not stated)
inactive: all assays above

COCCNCC#Cc1cn([C@H](C)C[C@@H]2CC[C@H]([C@@H](C)C(=O)N3CCCC3)O2)nn1
inactive: all assays above

C[C@H](C[C@@H]1CC[C@H]([C@@H](C)C(=O)N(C)Cc2ccccc2)O1)n1cc(C#CCN(C)C)nn1
inactive: all assays above

C[C@H](C[C@@H]1CC[C@H]([C@@H](C)C(=O)N(C)Cc2ccccc2)O1)n1cc(C#CCCCC#N)nn1
inactive: all assays above

COCC#Cc1cn([C@H](C)C[C@@H]2CC[C@H]([C@@H](C)C(=O)N3CCN(CC4CCCO4)CC3)O2)nn1 (some centres not stated)
inactive: all assays above

CCN(CC)C(=O)[C@H](C)[C@H]1CC[C@@H](C[C@@H](C)n2cc(C#CCc3ccccc3)nn2)O1
inactive: all assays above

CCN(CC)C(=O)[C@H](C)[C@H]1CC[C@@H](C[C@@H](C)n2cc(C#CCC(C)C)nn2)O1
inactive: all assays above

C[C@H](C[C@@H]1CC[C@H]([C@@H](C)C(=O)N2CCCC2)O1)n1cc(C#Cc2ccccc2[N+](=O)[O-])nn1
inactive: all assays above

CCN(CC)C(=O)[C@H](C)[C@H]1CC[C@@H](C[C@@H](C)n2cc(C#CCN3CCOCC3)nn2)O1
inactive: all assays above

COCCNCC#Cc1cn([C@H](C)C[C@@H]2CC[C@H]([C@@H](C)C(=O)NC(C)C)O2)nn1
inactive: all assays above

COCCNCC#Cc1cn([C@H](C)C[C@@H]2CC[C@H]([C@@H](C)C(=O)N(C)Cc3ccccc3)O2)nn1
inactive: all assays above

C[C@H](CC1CCC([C@@H](C)C(=O)N2CCN(CC3CCCO3)CC2)O1)n1cc(C#CCNC(=O)OCc2ccccc2)nn1 (single isomer, unassigned)
inactive: all assays above

C[C@H](C[C@@H]1CC[C@H]([C@@H](C)C(=O)N2CCCC2)O1)n1cc(C#CCN2CCOCC2)nn1
inactive: all assays above

CCN(CC)C(=O)[C@H](C)[C@H]1CC[C@@H](C[C@@H](C)n2cc(C#Cc3ccccc3[N+](=O)[O-])nn2)O1
inactive: all assays above

COc1ccc(C#Cc2cn([C@H](C)C[C@@H]3CC[C@H]([C@@H](C)C(=O)N4CCN(CC5CCCO5)CC4)O3)nn2)cc1 (some centres not stated)
inactive: all assays above

CC(C)NC(=O)[C@H](C)[C@H]1CC[C@@H](C[C@@H](C)n2cc(C#Cc3ccccc3)nn2)O1
inactive: all assays above

COc1ccc(C#Cc2cn([C@H](C)C[C@@H]3CC[C@H]([C@@H](C)C(=O)N4CCCC4)O3)nn2)cc1
inactive: all assays above

CCOC(=O)C#Cc1cn([C@H](C)CC2CCC([C@@H](C)C(=O)N3CCCC3)O2)nn1 (single isomer, unassigned)
inactive: all assays above

CC(C)CC#Cc1cn([C@H](C)C[C@@H]2CC[C@H]([C@@H](C)C(=O)NC(C)C)O2)nn1
inactive: all assays above

CC(C)CC#Cc1cn([C@H](C)C[C@@H]2CC[C@H]([C@@H](C)C(=O)N3CCN(CC4CCCO4)CC3)O2)nn1 (some centres not stated)
inactive: all assays above

CCCCCC#Cc1cn([C@H](C)C[C@@H]2CC[C@H]([C@@H](C)C(=O)N3CCCC3)O2)nn1
inactive: all assays above

Cc1cccc(NC(=O)OCC#Cc2cn([C@H](C)CC3CCC([C@@H](C)C(=O)N4CCCC4)O3)nn2)c1 (single isomer, unassigned)
inactive: all assays above

Cc1cccc(NC(=O)OCC#Cc2cn([C@H](C)CC3CCC([C@@H](C)C(=O)NC(C)C)O3)nn2)c1 (single isomer, unassigned)
inactive: all assays above

Source: ChEMBL document CHEMBL1155099, “Natural products in parallel synthesis: triazole libraries of nonactic acid” (2008)
